Legend:
Adenosine receptor A1 = molecular target: T1, Adenosine receptor A1 (Homo sapiens, UniProt P30542); test: Displacement of [3H]CCPA from human adenosine A1 receptor expressed in CHO cells; type: cell-based
T1 sequence (P30542 whole entry): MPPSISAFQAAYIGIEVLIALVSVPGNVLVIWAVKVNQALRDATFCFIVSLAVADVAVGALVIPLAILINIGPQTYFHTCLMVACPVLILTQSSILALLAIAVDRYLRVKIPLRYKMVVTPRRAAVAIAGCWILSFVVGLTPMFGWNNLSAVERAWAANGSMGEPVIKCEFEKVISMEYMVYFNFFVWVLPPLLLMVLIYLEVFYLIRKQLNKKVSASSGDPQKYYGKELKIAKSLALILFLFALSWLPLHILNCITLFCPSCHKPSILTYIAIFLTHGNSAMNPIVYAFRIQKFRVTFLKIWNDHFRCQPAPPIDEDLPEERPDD
How it was run: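 Membranes from CHO cells stably expressing human A1 receptor (1000 g spin to clear nuclei, then 100,000 g pellet, stored -80 °C in binding buffer). Competition binding with 1 nM [3H]CCPA; nonspecific binding defined with 1 mM theophylline. Ki calculated from competition curves.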

Adenosine receptor A2a = Adenosine receptor A2a (Homo sapiens, UniProt P29274); test: Displacement of [3H]NECA from human adenosine A2A receptor expressed in CHO cells; type: cell-based
How it was run: (§1)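 CHO cells stably expressing human receptor; membranes from a two-step spin (1000 g, then 100,000 g), resuspended in binding buffer, stored -80 °C. Competition with [3H]NECA at 30 nM (A2A) or 10 nM (A3); nonspecific binding defined with […]. Ki derived from competition experiments.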

Adenosine receptor A2b = molecular target: T2, Adenosine receptor A2b (Homo sapiens, UniProt P29275); test: Antagonist activity at human adenosine A2B receptor expressed in CHO cells assessed as inhibition of NECA-stimulated adenylyl cyclase activity; type: functional, cell-based
T2 sequence (P29275 whole entry): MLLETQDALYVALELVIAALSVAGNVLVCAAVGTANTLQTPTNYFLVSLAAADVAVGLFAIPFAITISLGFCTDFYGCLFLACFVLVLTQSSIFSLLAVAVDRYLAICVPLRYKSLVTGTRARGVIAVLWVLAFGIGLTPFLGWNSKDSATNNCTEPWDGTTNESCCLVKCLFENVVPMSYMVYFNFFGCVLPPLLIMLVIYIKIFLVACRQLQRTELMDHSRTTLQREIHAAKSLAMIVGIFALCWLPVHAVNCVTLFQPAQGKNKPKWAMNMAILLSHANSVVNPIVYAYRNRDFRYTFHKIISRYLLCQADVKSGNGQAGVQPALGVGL
How it was run: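 Membranes from CHO cells stably transfected with human A2B receptor, prepared by a single high-speed centrifugation of the homogenate, resuspended in 50 mM Tris/HCl pH 7.4 and used at once. Inhibition of NECA-stimulated adenylyl cyclase activity measured; IC50 converted to Ki by Cheng-Prusoff equation.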

Adenosine receptor A3 = molecular target: T3, Adenosine receptor A3 (Homo sapiens, UniProt P0DMS8); test: Displacement of [3H]NECA from human adenosine A3 receptor expressed in CHO cells; type: cell-based; how it was run: as §1
T3 sequence (P0DMS8 whole entry): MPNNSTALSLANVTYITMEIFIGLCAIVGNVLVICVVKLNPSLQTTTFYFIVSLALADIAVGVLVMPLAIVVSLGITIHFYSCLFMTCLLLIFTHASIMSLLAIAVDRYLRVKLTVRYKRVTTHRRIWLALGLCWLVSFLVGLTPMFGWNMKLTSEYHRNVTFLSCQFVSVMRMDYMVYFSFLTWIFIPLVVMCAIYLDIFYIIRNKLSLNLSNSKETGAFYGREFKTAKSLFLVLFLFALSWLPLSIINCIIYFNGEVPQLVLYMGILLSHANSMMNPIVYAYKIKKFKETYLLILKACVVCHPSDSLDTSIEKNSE

Adenosine receptor A2a, sequence (P29274 whole entry): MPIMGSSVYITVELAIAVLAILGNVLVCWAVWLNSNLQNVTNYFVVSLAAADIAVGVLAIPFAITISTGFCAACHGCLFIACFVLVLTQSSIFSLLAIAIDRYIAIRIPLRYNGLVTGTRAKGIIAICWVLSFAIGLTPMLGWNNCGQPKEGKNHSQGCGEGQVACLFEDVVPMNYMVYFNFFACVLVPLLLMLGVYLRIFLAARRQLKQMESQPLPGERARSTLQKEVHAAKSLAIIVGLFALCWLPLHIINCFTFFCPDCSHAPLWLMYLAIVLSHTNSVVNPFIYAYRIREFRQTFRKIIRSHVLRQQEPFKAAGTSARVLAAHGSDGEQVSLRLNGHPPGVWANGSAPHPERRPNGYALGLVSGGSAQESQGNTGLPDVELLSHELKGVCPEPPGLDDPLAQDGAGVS

| SMILES | Ki (Adenosine receptor A1) [µM] | Ki (Adenosine receptor A2a) [µM] | Ki (Adenosine receptor A2b) [µM] | Ki (Adenosine receptor A3) [µM] |
| --- | --- | --- | --- | --- |
| CCC(C)n1c(Br)nc2c(N)ncnc21 (stereo not given) | 3.1 | 0.39 | 1.2 | 15 |
| Nc1ncnc2c1ncn2C1CC1 | > 100 | 2.3 | > 30 | > 100 |
| Cn1cnc2ncnc(N)c21 | > 100 | > 100 | > 30 | > 100 |
| CC(C)Cn1c(Br)nc2c(N)ncnc21 | 4.9 | 6 | 4.2 | 15 |
| Nc1ncnc2c1nc(Br)n2CCO | 1.5 | 0.62 | 2.8 | > 100 |
| CCn1cnc2c(N)ncnc21 | 7.4 | 2.2 | > 30 | > 100 |
| CCn1cnc2ncnc(N)c21 | > 100 | 30 | > 30 | > 100 |
| CCCn1c(Br)nc2c(N)ncnc21 | 1.1 | 0.3 | 0.2 | ≥ 100 |
| CC(O)Cn1cnc2ncnc(N)c21 (stereo not given) | > 100 | > 100 | > 30 | > 100 |
| Nc1ncnc2ncn(CCO)c12 | > 100 | > 100 | > 30 | > 100 |
| Nc1ncnc2c1ncn2C1CCCC1 | 10 | 1.8 | > 30 | 13 |
| Nc1ncnc2nc(Br)[nH]c12 | 33 | 3.2 | > 30 | > 10 |
| Nc1ncnc2c1nc(Br)n2C1CCCCCC1 | > 100 | > 100 | > 30 | > 100 |
| Nc1ncnc2ncn(CC(O)CO)c12 (stereo not given) | > 100 | > 100 | > 30 | > 100 |
| Cn1cnc2c(N)ncnc21 | 12 |  | > 30 | > 100 |
| CC(C)n1c(Br)nc2c(N)ncnc21 | 0.83 | 0.074 | 1.1 | 15 |
| C=CCn1c(Br)nc2c(N)ncnc21 | 8.4 | 0.73 | 4.6 | 20 |
| CCCCn1c(Br)nc2c(N)ncnc21 | 3.2 | 0.73 | 5.6 | > 100 |
| CC(C)Cn1cnc2ncnc(N)c21 | > 100 | > 100 | > 30 | > 100 |
| Nc1ncnc2c1nc(Br)n2C1CCCC1 | 1 | 1.9 | 0.86 | 4.2 |
| Nc1ncnc2c1ncn2C1CCCCCC1 | > 100 | 11 | > 30 | > 100 |
| CCC(C)n1cnc2ncnc(N)c21 (stereo not given) | > 100 | > 100 | > 30 | > 100 |
| Nc1ncnc2c1ncn2C[C@H](O)CO [(S)-DHPA] | > 100 | 8.5 | > 30 | > 100 |
| CCCCn1cnc2c(N)ncnc21 | > 100 | 7.8 | > 30 | > 100 |
| Nc1ncnc2c1ncn2C1CCCCC1 | > 100 | > 100 | > 30 | > 100 |

| SMILES | Ki (Adenosine receptor A1) [µM] | Ki (Adenosine receptor A2a) [µM] | Ki (Adenosine receptor A2b) [µM] | Ki (Adenosine receptor A3) [µM] |
| --- | --- | --- | --- | --- |
| Nc1ncnc2c1ncn2CCCO | > 100 | 3.9 | > 30 | > 100 |
| CCCn1cnc2c(N)ncnc21 | 9.4 | 9.6 | 1.7 | ≥ 100 |
| Cn1c(Br)nc2c(N)ncnc21 | 0.57 | 0.12 | 0.72 | > 100 |
| C=CCCn1cnc2c(N)ncnc21 | > 100 | 8.5 | > 30 | > 100 |
| Nc1ncnc2c1nc(Br)n2Cc1ccccc1 | 6.7 | 6.1 | > 30 | ≥ 100 |
| Nc1ncnc2c1ncn2CCc1ccccc1 | > 100 | 9.6 | > 30 | > 100 |
| Nc1ncnc2c1ncn2Cc1ccccc1 [9-BENZYL-9H-ADENINE] | > 100 | 8.5 | > 30 | > 100 |
| CCCn1cnc2ncnc(N)c21 | > 100 | 18 | > 30 | > 100 |
| Nc1ncnc2c1nc(Br)n2C1CCC1 | 2.2 | 0.66 | 4.1 | 6.2 |
| CC(O)Cn1cnc2c(N)ncnc21 (stereo not given) | 29 | 3.1 | > 30 | > 100 |
| CC(C)Cn1cnc2c(N)ncnc21 | > 100 | > 100 | > 30 | > 100 |
| CCC(C)n1cnc2c(N)ncnc21 (stereo not given) | 34 | 16 | 19 | > 100 |
| Nc1ncnc2c1ncn2C1CCC1 | 8.7 | 4.8 | 17 | 33 |
| Nc1ncnc2c1nc(Br)n2CCCO | 1 | 0.085 | 5.1 | 3.2 |
| CC(O)Cn1c(Br)nc2c(N)ncnc21 (stereo not given) | 2.9 | 1.1 | 0.64 | ≥ 100 |
| CC(C)n1cnc2ncnc(N)c21 | 20 | 12 | > 30 | > 100 |
| Nc1ncnc2c1ncn2CCO | 29 | 11 | > 30 | > 100 |
| CCn1c(Br)nc2c(N)ncnc21 | 0.28 | 0.052 | 0.84 | 28 |
| Nc1ncnc2c1nc(Br)n2CCc1ccccc1 | 12 | 4.9 | > 30 | > 30 |
| Nc1ncnc2c1nc(Br)n2CC(O)CO (stereo not given) | 16 | 4 | 7.1 | ≥ 100 |
| C=CCCn1c(Br)nc2c(N)ncnc21 | 4.9 | 1.6 | > 30 | > 100 |
| CC(C)n1cnc2c(N)ncnc21 | 4.3 | 4.1 | 16 | > 100 |
| Nc1ncnc2ncn(CCCO)c12 | > 100 | > 100 | > 30 | > 100 |
| Nc1ncnc2c1nc(Br)n2C1CCCCC1 | 4.6 | 15 | > 30 | 11 |

From ChEMBL document CHEMBL1153377, “8-Bromo-9-alkyl adenine derivatives as tools for developing new adenosine A2A and A2B receptors ligands” (Bioorg Med Chem, 2009)
